The source made the active and inactive calls. The rule behind the calls is not given here.
Legend:
[1] = system: Mus musculus; assay: Antipsychotic activity in CF1 mouse assessed as prevention of apomorphine-induced climbing behaviour at 0.5 mg/kg, po administered 30 mins prior apomorphine challenge measured 5 to 30 mins post challenge; assay type: functional, organism-based; parameters: dose 0.5 mg/kg
Outline: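 Reference drug given orally to mice fasted 2 h. Apomorphine 4 mg/kg s.c. was given 30 min later. Climbing was scored 0–4 at 5-min intervals up to 30 min and summed as the climbing index. n = 8–9. Analysed by one-way ANOVA with Newman-Keuls post hoc test.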

[2] = system: Mus musculus; assay: Antipsychotic activity in CF1 mouse assessed as prevention of ketamine-induced hyperlocomotion at 0.01 mg/kg, po administered 30 mins prior ketamine challenge measured for 20 mins post challenge; assay type: functional, organism-based; parameters: dose 0.01 mg/kg
Outline: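 Mice were pretreated (reference drug orally after 2 h fast; test compound i.p.) and placed in the arena centre. Ketamine 10 mg/kg s.c. was given 30 min later. A blinded observer counted total square crossings over 20 min in a dimly lit room. n = 7–8. Analysed by one-way ANOVA with Newman-Keuls post hoc test.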

[3] = molecular target: T1, 5-hydroxytryptamine receptor 1A (Rattus norvegicus) (UniProt P19327); assay: Antagonist activity at 5HT1A receptor in rat brain hippocampal membranes assessed as inhibition of [3H]-8-OH-DPAT binding to receptor after 15 mins by competition assay in presence of GTP; assay type: cell membranes
T1 sequence (whole entry): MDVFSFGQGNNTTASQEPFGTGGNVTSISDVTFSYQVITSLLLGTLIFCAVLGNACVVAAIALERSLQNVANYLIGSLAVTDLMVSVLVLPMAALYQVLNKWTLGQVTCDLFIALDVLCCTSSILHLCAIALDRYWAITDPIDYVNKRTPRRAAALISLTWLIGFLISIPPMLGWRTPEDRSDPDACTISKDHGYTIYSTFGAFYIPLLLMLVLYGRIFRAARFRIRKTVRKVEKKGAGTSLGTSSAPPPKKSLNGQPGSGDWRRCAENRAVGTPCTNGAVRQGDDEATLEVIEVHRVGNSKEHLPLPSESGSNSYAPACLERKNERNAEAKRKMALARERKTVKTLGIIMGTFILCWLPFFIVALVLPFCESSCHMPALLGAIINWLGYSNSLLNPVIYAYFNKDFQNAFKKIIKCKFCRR

[4] = molecular target: T1, 5-hydroxytryptamine receptor 1A (Rattus norvegicus); assay: Antagonist activity at 5HT1A receptor in rat brain hippocampal membranes assessed as inhibition of [3H]-8-OH-DPAT binding to receptor after 15 mins by competition assay in absence of GTP; assay type: cell membranes
Outline: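 Hippocampal membranes, 40 µg protein, incubated with 1 nM [3H]-8-OH-DPAT at 37 °C for 15 min under yellow light. Buffer was 50 mM Tris-HCl pH 7.4 with 1 mM CaCl2, 1 mM MnCl2 and pargyline. Non-specific binding was defined with 5-HT. Filters were soaked in 0.5% polyethyleneimine. IC50 came from nonlinear regression fitted with one or two sites. Ki by Cheng-Prusoff, using Kd from saturation experiments.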

[5] = system: Mus musculus; assay: Antipsychotic activity in CF1 mouse assessed as prevention of ketamine-induced hyperlocomotion at 1 mg/kg, po administered 30 mins prior ketamine challenge measured for 20 mins post challenge; assay type: functional, organism-based; parameters: dose 1 mg/kg
Outline: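 Male CF1 mice, dosed orally (10 ml/kg, fasted 2 h) and placed at the centre of the apparatus in a dimly lit room. Ketamine 10 mg/kg was given s.c. 30 min later. A blinded observer counted square crossings over 20 min. n = 7-8. One-way ANOVA with Student-Newman-Keuls post hoc test.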

[6] = system: Mus musculus; assay: Antipsychotic activity in CF1 mouse assessed as prevention of apomorphine-induced climbing behaviour at 15 mg/kg, po administered 30 mins prior apomorphine challenge measured 5 to 30 mins post challenge; assay type: functional, organism-based; parameters: dose 15 mg/kg
Outline: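 Male CF1 mice (25-35 g), given the drug orally (10 ml/kg, fasted 2 h) and then kept in metal-bar cages for 30 min. Apomorphine 4 mg/kg was then given s.c. Climbing was scored 0-4 for 1 min at 5, 10, 15, 20, 25 and 30 min, and the scores were summed per animal as a climbing index. n = 8-9. One-way ANOVA with Student-Newman-Keuls post hoc test.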

[7] = molecular target: 5-hydroxytryptamine receptor 2A (Rattus norvegicus) (UniProt P14842); assay: Antagonist activity at 5HT2A receptor in rat brain cortical membranes assessed as inhibition of [3H]-ketanserin binding to receptor after 15 mins by competition assay in absence of GTP; assay type: cell membranes
Outline: (§1)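 Rat cortical membranes, 150 µg protein, with 1 nM [3H]-ketanserin and 100 nM prazosin in 50 mM Tris-HCl pH 7.4, 37 °C, 15 min. Non-specific binding was defined with ketanserin. For the GTP shift, paired competition curves were run without and with guanylyl nucleotide (0.1 mM Gpp(NH)p or 1 mM GTP).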

[8] = molecular target: 5-hydroxytryptamine receptor 2A (Rattus norvegicus) (UniProt P14842); assay: Antagonist activity at 5HT2A receptor in rat brain cortical membranes assessed as inhibition of [3H]-ketanserin binding to receptor after 15 mins by competition assay in presence of GTP; assay type: cell membranes; outline: as §1

Chain of 5-hydroxytryptamine receptor 2A (Rattus norvegicus) (P14842 whole entry): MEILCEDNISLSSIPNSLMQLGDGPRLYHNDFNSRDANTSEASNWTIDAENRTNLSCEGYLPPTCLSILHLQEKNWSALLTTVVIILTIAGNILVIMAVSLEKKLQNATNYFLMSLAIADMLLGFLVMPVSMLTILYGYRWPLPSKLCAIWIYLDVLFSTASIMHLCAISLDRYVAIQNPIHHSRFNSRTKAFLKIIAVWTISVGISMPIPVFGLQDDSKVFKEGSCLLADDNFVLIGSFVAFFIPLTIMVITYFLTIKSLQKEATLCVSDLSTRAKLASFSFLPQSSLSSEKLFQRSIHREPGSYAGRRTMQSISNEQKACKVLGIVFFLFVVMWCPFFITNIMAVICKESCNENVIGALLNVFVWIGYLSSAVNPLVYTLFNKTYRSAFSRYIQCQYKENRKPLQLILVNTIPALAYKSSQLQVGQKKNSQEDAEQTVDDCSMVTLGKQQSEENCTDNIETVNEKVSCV

In the case of `O=C(CCCN1CCC(O)(c2ccc(Cl)cc2)CC1)c1ccc(F)cc1`, the Activity [1] is reported as “Active” and the Activity [2] is reported as “inactive”.

`COc1ccccc1N1CCN(CCN(C(=O)c2ccc(F)cc2)c2ccccn2)CC1` was tested, and the inhibition [3] was “Active” and the inhibition [4] was “Active”.

`CN1CCN(C2=Nc3cc(Cl)ccc3Nc3ccccc32)CC1` was tested, and the Activity [5] was “Active” and the Activity [6] was “Active”.

In the case of `O=C(c1ccc(F)cc1)C1CCN(CCn2c(=O)[nH]c3ccccc3c2=O)CC1`, the inhibition [7] is reported as “Active” and the inhibition [8] is reported as “Active”.

Source: ChEMBL document CHEMBL2412990, “Synthesis and pharmacological evaluation of new N-phenylpiperazine derivatives designed as homologues of the antipsychotic lead compound LASSBio-579” (Eur J Med Chem, 2013)
